Experimental data as given in ChEMBL document CHEMBL1649253, “New approach for drug susceptibility testing: monitoring the stress response of mycobacteria” (2009).
In brackets after ≈: the same amount, converted by molar mass.

How the values were obtained:
Format in all cases: functional
[1] = test system: Mycobacterium tuberculosis; test: Antibacterial activity against isoniazid-resistant Mycobacterium tuberculosis H37Ra
In short: (§1)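 Broth microdilution in supplemented 7H9 (complete) medium with twofold drug dilutions. Inoculum 10^6 CFU/ml from cultures grown at 37°C to mid- or late-log phase. Incubated 21 days at 37°C, then turbidity inspected by eye against drug-free controls. MIC is the lowest concentration with no visible growth.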

[2] = test system: Mycobacterium tuberculosis; test: Antibacterial activity against pyrazinamide-resistant Mycobacterium tuberculosis H37Ra; in short: as §1
[3] = test system: Mycobacterium tuberculosis; test: Antibacterial activity against ethambutol-resistant Mycobacterium tuberculosis H37Ra; in short: as §1
[4] = test system: Mycobacterium tuberculosis; test: Antibacterial activity against rifampin-resistant Mycobacterium tuberculosis H37Ra; in short: as §1

Compound	MIC [1] [µg/mL]	MIC [2] [µg/mL]	MIC [3] [µg/mL]	MIC [4] [µg/mL]
NC(=O)c1cnccn1 [PYRAZINAMIDE]	50 (≈ 406 µM)	> 4000	50 (≈ 406 µM)	50 (≈ 406 µM)
NNC(=O)c1ccncc1 [ISONIAZID]	> 16	0.2 (≈ 1.46 µM)	0.2 (≈ 1.46 µM)	0.2 (≈ 1.46 µM)
CO[C@H]1/C=C/O[C@@]2(C)Oc3c(C)c(O)c4c(O)c(c(/C=N/N5CCN(C)CC5)c(O)c4c3C2=O)NC(=O)/C(C)=C\C=C\[C@H](C)[C@H](O)[C@@H](C)[C@@H](O)[C@@H](C)[C@H](OC(C)=O)[C@@H]1C [RIFAMPIN]	0.2 (≈ 0.243 µM)	0.2 (≈ 0.243 µM)	0.2 (≈ 0.243 µM)	16 (≈ 19.4 µM)
CC[C@@H](CO)NCCN[C@@H](CC)CO [ETHAMBUTOL]	5 (≈ 24.5 µM)	5 (≈ 24.5 µM)	> 400	5 (≈ 24.5 µM)
